Test results as given in ChEMBL document CHEMBL1126940, “Synthesis and dopamine receptor modulating activity of lactam conformationally constrained analogues of Pro-Leu-Gly-NH2” (J Med Chem, 1993).
Residues, ends and D or L forms follow the SMILES beside them.

Tests used:
[1] = molecular target: T1, Dopamine receptor (Bos taurus) (UniProt Q95136+P20288); experiment: In vitro ability to enhance the binding of [3H]ADTN to dopamine receptor obtained from bovine caudate membranes at a concentration of 10E-4 M
Procedure, shortened: (§1)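 Striatal synaptosomal membranes from bovine caudate incubated with [3H]ADTN with or without (control) peptide at 10^-12–10^-4 M, in triplicate, 37°C for 10 min, no preincubation; filtered, filters counted by liquid scintillation. Nonspecific binding defined with 10 μM (+)-butaclamol. Result expressed as percent enhancement over control; average ± SEM of three or four experiments; unpaired t-test on dpm.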

[2] = molecular target: T1, Dopamine receptor (Bos taurus); experiment: In vitro ability to enhance the binding of [3H]ADTN to dopamine receptor obtained from bovine caudate membranes at a concentration of 10E-5 M; procedure, shortened: as §1
[3] = molecular target: T1, Dopamine receptor (Bos taurus); experiment: In vitro ability to enhance the binding of [3H]ADTN to dopamine receptor obtained from bovine caudate membranes at a concentration of 10E-6 M; procedure, shortened: as §1
[4] = molecular target: T1, Dopamine receptor (Bos taurus); experiment: In vitro ability to enhance the binding of [3H]-ADTN to dopamine receptor obtained from bovine caudate membranes at a concentration of 10E-7 M; procedure, shortened: as §1
[5] = molecular target: T1, Dopamine receptor (Bos taurus); experiment: In vitro ability to enhance the binding of [3H]ADTN to dopamine receptor obtained from bovine caudate membranes at a concentration of 10E-8 M; procedure, shortened: as §1
[6] = molecular target: T1, Dopamine receptor (Bos taurus); experiment: In vitro ability to enhance the binding of [3H]ADTN to dopamine receptor obtained from bovine caudate membranes at a concentration of 10E-9 M; procedure, shortened: as §1
[7] = molecular target: T1, Dopamine receptor (Bos taurus); experiment: In vitro ability to enhance the binding of [3H]ADTN to dopamine receptor obtained from bovine caudate membranes at a concentration of 10E-10 M; procedure, shortened: as §1
[8] = molecular target: T1, Dopamine receptor (Bos taurus); experiment: In vitro ability to enhance the binding of [3H]-ADTN to dopamine receptor obtained from bovine caudate membranes at a concentration of 10E-11 M; procedure, shortened: as §1
[9] = molecular target: T1, Dopamine receptor (Bos taurus); experiment: In vitro ability to enhance the binding of [3H]ADTN to dopamine receptor obtained from bovine caudate membranes at a concentration of 10E-12 M; procedure, shortened: as §1

| Increase [1] [%] | Increase [2] [%] | Increase [3] [%] | Increase [4] [%] | Increase [5] [%] | Increase [6] [%] | Increase [7] [%] | Increase [8] [%] | Increase [9] [%] | SMILES |
| --- | --- | --- | --- | --- | --- | --- | --- | --- | --- |
| 17 | 27 | 61 | 38 | 35 | 30 | 15 | 8 |  | NC(=O)CN1CCCC[C@@H](NC(=O)C2CCCN2)C1=O (some centres not stated) |
|  | 18 | 43 | 16 | 11 | 4 | 3 | 4 | 2 | NC(=O)CN1CCC[C@@H](NC(=O)C2CCCN2)C1=O (some centres not stated) |
| 9.5 | 22 | 27 | 8 | 5 | 3.9 | 2.5 |  | 1.5 | NC(=O)CN1C[C@H](NC(=O)C2CCCN2)C1=O (some centres not stated) |

Further lines, the compound ahead of its results:

| SMILES | Increase [1] [%] | Increase [2] [%] | Increase [3] [%] | Increase [4] [%] | Increase [5] [%] | Increase [6] [%] | Increase [7] [%] | Increase [8] [%] | Increase [9] [%] |
| --- | --- | --- | --- | --- | --- | --- | --- | --- | --- |
| NC(=O)CN1CC[C@H](NC(=O)C2CCCN2)C1=O (some centres not stated) | 1.4 | 1.6 | 2.8 | 5.6 | 9.2 | 23 | 24.4 | 12 | 2.2 |
| NC(=O)CN1OC[C@H](NC(=O)C2CCCN2)C1=O (some centres not stated) | 7 | 37 | 54 | 30 | 14 | 6.8 | 2.5 | 2 | 2 |
| CC(C)C[C@H](NC(=O)[C@@H]1CCCN1)C(=O)NCC(N)=O (H-Pro-Leu-Gly-NH2) |  |  | 27 |  |  |  |  |  |  |
| NC(=O)CN1C(=O)C[C@H](NC(=O)C2CCCN2)C1=O (some centres not stated) | 13 | 33 | 38 | 42 | 13.5 | 4.6 | 3.3 | 5.5 | 4 |
